Published values gathered from unrelated publications.
Protocols differ between the studies behind these lines.
Target: Mitogen-activated protein kinase kinase kinase 19 (MAP3K19, Homo sapiens, UniProt Q56UN5)
Sequence (Q56UN5 1-1328, as in one of the studies): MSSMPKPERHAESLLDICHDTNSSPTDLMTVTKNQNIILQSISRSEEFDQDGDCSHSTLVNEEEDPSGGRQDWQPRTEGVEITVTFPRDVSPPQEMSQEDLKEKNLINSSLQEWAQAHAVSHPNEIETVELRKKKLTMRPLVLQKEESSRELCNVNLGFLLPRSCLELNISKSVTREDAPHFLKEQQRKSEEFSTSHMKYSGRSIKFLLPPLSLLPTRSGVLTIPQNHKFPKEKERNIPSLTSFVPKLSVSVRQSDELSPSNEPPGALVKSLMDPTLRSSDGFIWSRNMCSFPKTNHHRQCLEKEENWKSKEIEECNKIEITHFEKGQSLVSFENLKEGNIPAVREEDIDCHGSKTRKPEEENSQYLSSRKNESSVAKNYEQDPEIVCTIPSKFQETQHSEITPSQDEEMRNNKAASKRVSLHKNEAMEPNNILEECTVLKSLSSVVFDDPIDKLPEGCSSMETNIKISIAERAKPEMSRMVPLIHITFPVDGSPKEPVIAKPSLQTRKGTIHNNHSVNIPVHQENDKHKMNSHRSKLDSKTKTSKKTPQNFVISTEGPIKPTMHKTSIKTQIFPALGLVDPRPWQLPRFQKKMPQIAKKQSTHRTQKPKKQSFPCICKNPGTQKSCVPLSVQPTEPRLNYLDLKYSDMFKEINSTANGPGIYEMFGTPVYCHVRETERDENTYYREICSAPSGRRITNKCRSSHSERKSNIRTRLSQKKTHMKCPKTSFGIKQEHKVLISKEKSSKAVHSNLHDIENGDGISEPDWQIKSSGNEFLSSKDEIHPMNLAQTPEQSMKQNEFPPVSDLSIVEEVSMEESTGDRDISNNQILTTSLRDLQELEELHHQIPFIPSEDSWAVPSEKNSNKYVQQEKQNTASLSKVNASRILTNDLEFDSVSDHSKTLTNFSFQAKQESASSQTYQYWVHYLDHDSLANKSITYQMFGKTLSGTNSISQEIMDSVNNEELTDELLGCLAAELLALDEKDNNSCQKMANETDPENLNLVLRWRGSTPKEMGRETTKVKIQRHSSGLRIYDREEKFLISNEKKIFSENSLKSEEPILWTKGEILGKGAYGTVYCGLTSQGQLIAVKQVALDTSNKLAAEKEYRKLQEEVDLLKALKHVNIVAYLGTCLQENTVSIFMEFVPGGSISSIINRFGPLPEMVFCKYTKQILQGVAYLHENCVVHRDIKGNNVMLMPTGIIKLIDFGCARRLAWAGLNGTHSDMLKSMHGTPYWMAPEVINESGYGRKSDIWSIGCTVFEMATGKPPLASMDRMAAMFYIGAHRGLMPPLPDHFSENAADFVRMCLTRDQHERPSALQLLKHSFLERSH

test | conditions | remaining binding | Structure (SMILES)
binding | 1 µM | 79% | N[C@H]1CCN(c2nccc(-c3cnn4ncccc34)n2)C1
binding, competition with immobilised ligand | 1 µM | 0% | Cc1cnc(Nc2ccc(C(=O)N3CCC(N4CCCC4)CC3)cc2)nc1-c1cc2ccccc2s1
cell-free assay, competition with immobilised ligand | 1 µM | 100% | CC(=O)N1CCC(c2ccc(C(=O)NC3=NCCN3)cc2C(F)(F)F)CC1
binding | 1 µM | 89% | F[C@@H]1CCN(c2nccc(-c3cnn4ncccc34)n2)C1
binding, competition with immobilised ligand | 1 µM | 0% | O=C(c1ccc(Nc2ncc(Cl)c(-c3ccc(Cl)s3)n2)cc1)N1CCC(N2CCCC2)CC1
cell-free assay, competition with immobilised ligand | 1 µM | 78% | CNCc1ccccc1-c1csc([C@H](C)Nc2nc(C)nc3cc(OC)c(OC)cc23)c1
binding | 1 µM | 95% | CN(CCCC(F)(F)F)c1nccc(-c2cnn3ncccc23)n1
binding, competition with immobilised ligand | 10 µM | 18% | c1cncc(-c2cccc(Nc3nccc(NC4CCCCC4)n3)c2)c1
cell-free assay, competition with immobilised ligand | 1 µM | 79% | Cc1nc(C2CCN(C(=O)c3ccc(OC(F)(F)F)cc3N)CC2)c2ncc(N3CCN(C)CC3)cc2n1
binding, competition with immobilised ligand | 1 µM | 100% | CNC(=O)[C@@H]1CC[C@@H](n2c(-c3ccc4cnccc4c3)nc3ccc(C(=O)NCc4cccc(C(N)=O)c4)cc32)C1
binding, competition with immobilised ligand | 1 µM | 0% | O=C(c1ccc(Nc2nccc(-c3cc4ccccc4s3)n2)cc1)N1CCC(N2CCCC2)CC1
cell-free assay, competition with immobilised ligand | 1 µM | 64% | CO[C@H]1CC[C@H](CNc2ccc(S(=O)(=O)NC(=O)c3ccc(N4CCN(CC5=C(c6ccc(Cl)cc6)CC(C)(C)CC5)CC4)cc3Oc3cnc4[nH]ccc4c3)cc2[N+](=O)[O-])CC1
binding, competition with immobilised ligand | 0.1 µM | 47% | C[C@@H](c1ccc(-n2cnc3c(N)ncnc32)cc1)N1CCc2nn(C)c(Cc3ccccc3)c2C1=O
binding | 1 µM | 69% | CN(C)c1ncc(F)c(-c2cnn3ncccc23)n1
cell-free assay, competition with immobilised ligand | 0.1 µM | 99.5% | Cc1cc(C)c(-n2ccn3nc(-c4cccnc4)cc23)cc1NC(=O)c1cc(C#N)cc(S(F)(F)(F)(F)F)c1
binding, competition with immobilised ligand | 1 µM | 64% | Nc1ncc2c(n1)-c1c([nH]c3ccc(C#CC4CC4)cc13)CCCC2
binding | 1 µM | 79% | CN(C)c1nccc(-c2cnc3ncccn23)n1
binding, competition with immobilised ligand | 1 µM | 100% | O=C(Nc1c[nH]nc1C(=O)NC1CCNCC1)c1cc(F)cc(F)c1
binding, competition with immobilised ligand | 1 µM | 67% | Cc1nc(N2CC[C@@H](O)C2)ncc1-c1cc(C(F)(F)F)cc2[nH]ncc12
binding | 1 µM | 99% | CN(c1nccc(-c2cnn3ncccc23)n1)C1CC1
